In general, IC50 refers to the concentration at which inhibition is half-maximal. A lower IC50 goes with greater potency.

This passage reports IC50 results from ChEMBL document CHEMBL1131506, “Development of a binding model to protein tyrosine kinases for substituted pyrido[2,3-d]pyrimidine inhibitors” (J Med Chem, 1998).

The target in assay [1] is Fibroblast growth factor receptor (Homo sapiens, UniProt P22607+P11362+P22455+P21802). In words: Inhibitory concentration of compound against human fibroblast growth factor receptor. The class given is protein assay.
Assay [2] deals with Platelet-derived growth factor receptor (Mus musculus, UniProt P05622+P26618). Nature of the assay: Inhibitory concentration of compound against mouse Platelet-derived growth factor receptor.
For assay [3], the target named is Proto-oncogene tyrosine-protein kinase Src (Gallus gallus, UniProt P00523). In words: Inhibition of chicken c-Src tyrosine kinase. In outline: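 Recombinant avian c-Src expressed in baculovirus-infected insect cells, immunopurified on polystyrene beads carrying a covalently linked Src-specific monoclonal antibody. The enzyme-bead suspension was assayed in vitro with 40 µM ATP, measuring 32P-phosphate transfer into a trichloroacetic acid-precipitable random glutamate/tyrosine (4:1) copolymer. The IC50 was in µM.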

Assay [4] addresses Epidermal growth factor receptor (Homo sapiens, UniProt P00533). In words: Inhibition of human epidermal growth factor receptor.

Sequence of Epidermal growth factor receptor (P00533 whole entry): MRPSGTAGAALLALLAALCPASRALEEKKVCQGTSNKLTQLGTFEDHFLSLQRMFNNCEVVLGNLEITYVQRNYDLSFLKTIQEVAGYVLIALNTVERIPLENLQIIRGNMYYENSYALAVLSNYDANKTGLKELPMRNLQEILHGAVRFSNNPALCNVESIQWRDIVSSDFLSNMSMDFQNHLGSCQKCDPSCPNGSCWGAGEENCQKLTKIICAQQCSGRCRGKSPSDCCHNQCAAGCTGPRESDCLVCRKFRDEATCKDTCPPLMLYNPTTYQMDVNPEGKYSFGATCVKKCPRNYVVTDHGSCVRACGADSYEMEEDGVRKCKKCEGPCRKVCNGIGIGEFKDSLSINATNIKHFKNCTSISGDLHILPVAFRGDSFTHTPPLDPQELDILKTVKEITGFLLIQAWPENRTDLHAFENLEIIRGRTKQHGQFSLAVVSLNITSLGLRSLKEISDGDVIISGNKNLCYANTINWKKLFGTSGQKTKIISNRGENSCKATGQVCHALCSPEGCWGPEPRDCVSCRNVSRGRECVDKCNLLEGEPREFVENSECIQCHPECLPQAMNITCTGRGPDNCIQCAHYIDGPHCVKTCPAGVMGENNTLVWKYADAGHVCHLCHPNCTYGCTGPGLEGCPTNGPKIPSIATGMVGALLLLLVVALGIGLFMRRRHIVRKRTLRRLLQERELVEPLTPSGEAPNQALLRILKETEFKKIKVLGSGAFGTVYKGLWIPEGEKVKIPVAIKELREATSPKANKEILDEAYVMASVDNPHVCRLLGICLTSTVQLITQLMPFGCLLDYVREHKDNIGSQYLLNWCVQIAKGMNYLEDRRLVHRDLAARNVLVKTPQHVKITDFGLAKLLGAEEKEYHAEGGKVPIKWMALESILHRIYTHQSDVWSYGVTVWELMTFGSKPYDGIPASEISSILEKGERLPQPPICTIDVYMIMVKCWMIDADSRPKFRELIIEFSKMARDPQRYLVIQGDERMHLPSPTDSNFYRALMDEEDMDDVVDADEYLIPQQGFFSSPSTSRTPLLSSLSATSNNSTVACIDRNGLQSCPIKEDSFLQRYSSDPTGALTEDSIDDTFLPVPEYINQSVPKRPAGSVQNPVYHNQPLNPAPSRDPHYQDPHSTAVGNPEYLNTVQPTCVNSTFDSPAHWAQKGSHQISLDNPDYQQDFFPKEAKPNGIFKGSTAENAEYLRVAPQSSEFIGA

In the case of `COc1cc(OC)cc(-c2cc3cnc(N)nc3n(C)c2=O)c1`, the IC50 is 0.126 µM in assay [1], 43.1 µM in assay [2] and above 50 µM in assay [3].

In assay [3], `CCN(CC)CCOc1cccc(Nc2ncc3cc(-c4c(Cl)cccc4Cl)c(=O)n(C)c3n2)c1` registered an IC50 of 0.009 µM.

As to `COc1ccc(NC(=O)Nc2nc3nc(NCCCN4CCN(C)CC4)ncc3cc2-c2c(Cl)cccc2Cl)cc1`, the values for the IC50 in assay [4] and in assay [3] were 0.72 µM and 0.028 µM, respectively.

Consider `CN1CCN(CCCNc2ncc3cc(-c4c(Cl)cccc4Cl)c(=O)n(C)c3n2)CC1`, for which the IC50 was found to be 0.348 µM in assay [1], 2.7 µM in assay [2] and 0.237 µM in assay [3].

For `CN(C)c1ncc2cc(-c3c(Cl)cccc3Cl)c(=O)n(C)c2n1`, the IC50 in assay [1], in assay [4], in assay [2] and in assay [3] was above 50 µM each time.

The compound `COc1cc(OC)cc(-c2cc3cnc(N)nc3nc2NC(=O)NC(C)(C)C)c1` yielded an IC50 in assay [3] above 50 µM.

`CCOc1cc(OCC)cc(-c2cc3cnc(N)nc3nc2NC(=O)NC(C)(C)C)c1`: the concentration for half-maximal inhibition (IC50) in assay [1] is 1.65 µM; in assay [2] it was above 50 µM; in assay [3], above 50 µM.

For `CC(C)(C)NC(=O)Nc1nc2nc(N)ncc2cc1-c1cc(C(F)(F)F)cc(C(F)(F)F)c1`, the half-inhibitory concentration (IC50) in assay [1], in assay [2] and in assay [3] was above 50 µM in each case.

Consider `CN(C)c1cc(-c2cc3cnc(N)nc3nc2NC(=O)NC(C)(C)C)cc(N(C)C)c1`, for which the half-inhibitory concentration (IC50) was above 16 µM in assay [1], above 50 µM in assay [2] and above 50 µM in assay [3].

Take `Cn1c(=O)c(-c2c(Cl)cccc2Cl)cc2cnc(Nc3ccc(CC(=O)O)cc3)nc21`: the results for the half-maximal inhibitory concentration (IC50) in assay [1], in assay [2] and in assay [3] were 0.061 µM, 0.07 µM and 0.01 µM, respectively.

On to `Cn1c(=O)c(-c2c(Cl)cccc2Cl)cc2cncnc21`, for which the IC50 was above 50 µM in assay [1], above 50 µM in assay [4], above 50 µM in assay [2] and above 10 µM in assay [3].

Take `CN1CCN(CCCNc2ncc3cc(-c4c(Cl)cccc4Cl)c(NC(=O)NC4CCCCC4)nc3n2)CC1`: half-maximal inhibition in assay [4] (IC50) required 0.88 µM.

For the compound `CN1CCN(c2ccc(Nc3ncc4cc(-c5c(Cl)cccc5Cl)c(=O)n(C)c4n3)cc2)CC1`, the half-maximal inhibitory concentration (IC50) stood at 0.051 µM in assay [1] and 0.115 µM in assay [2].

`CN1CCN(CCCNc2ncc3cc(-c4c(Cl)cccc4Cl)c(NC(=O)NCc4ccccc4)nc3n2)CC1`: the results for the IC50 in assay [4] and in assay [3] were 0.98 µM and 0.03 µM, respectively.

In the case of `Cc1ncc2cc(-c3c(Cl)cccc3Cl)c(=O)n(C)c2n1`, the IC50 in assay [1], in assay [4], in assay [2] and in assay [3] was above 50 µM throughout.
